Data published in ChEMBL document CHEMBL4261586, “Conjugation of a 5-nitrofuran-2-oyl moiety to aminoalkylimidazoles produces non-toxic nitrofurans that are efficacious in vitro and in vivo against multidrug-resistant Mycobacterium tuberculosis” (Eur J Med Chem, 2018).
≈ marks a conversion by molar mass, not a printed value.

Experiments:
Format in all cases: functional
[1] = system: Mycobacterium tuberculosis; assay: Antimycobacterial activity against multidrug-resistant Mycobacterium tuberculosis 5023 harboring rpoB S531L/katG S315T mutation mutation after 7 days by resazurin microtitre plate assay
Summary of the method: (§1)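 REMA in Middlebrook 7H9 with OADC. Three-week culture vortexed with glass beads, adjusted to 1.0 McFarland (about 3×10⁸ bacteria/mL) and diluted 20-fold. Final concentrations 1.6–200 via 2-fold dilutions; growth control plus 1% ([…] diluted) control. 7 days at 35 °C, then 0.01% resazurin for 18 h; fluorescence ex 520/em 590 nm. MIC taken where fluorescence plateaued or matched the 1% control (t-test).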

[2] = system: Mycobacterium tuberculosis; assay: Antimycobacterial activity against multidrug-resistant Mycobacterium tuberculosis 2712 harboring rpoB S531L/katG I335V/ahpC T10 mutation after 7 days by resazurin microtitre plate assay; summary of the method: as §1
[3] = system: Mycobacterium tuberculosis; assay: Antimycobacterial activity against multidrug-resistant Mycobacterium tuberculosis 7106 harboring rpoB S531L/katG S315T mutation after 7 days by resazurin microtitre plate assay; summary of the method: as §1
[4] = system: Mycobacterium tuberculosis; assay: (§2) Antitubercular activity against multidrug-resistant Mycobacterium tuberculosis 2712 infected in C57BL/6 mouse assessed as colony forming units per lung mass units at 28 mg/kg, po administered via gavage over 42 days (excluding weekends) cotreated with prothionamide, levofloxacin and p-aminosalicylic acid (reference value: 85.7 +/- 5.3 x 10^3)
[5] = system: Mycobacterium tuberculosis; assay: as §2, with “as” for “as colony forming units per”, “index” for “units”, “1.81” for “85.7”, “0.12)” for “5.3 x 10^3)”
[6] = system: Mycobacterium tuberculosis; assay: as §2, with “tubercular foci index” for “colony forming units per lung mass units”, “3.46” for “85.7”, “0.09)” for “5.3 x 10^3)”

**Q.** What does the source list for `Cc1cnc(C)n1C1CCN(C(=O)c2ccc([N+](=O)[O-])o2)C1` (stereo not drawn)?
**A.** MIC [1]: 25 µg/mL (≈ 82.2 µM); MIC [2]: 25 µg/mL (≈ 82.2 µM); MIC [3]: 12.5 µg/mL (≈ 41.1 µM)

**Q.** With `Cc1cnc(-c2ccccc2)n1CC1CCN(C(=O)c2ccc([N+](=O)[O-])o2)C1` (stereo not drawn) as the compound, how does the MIC [1] read?
**A.** 6.2 µg/mL (≈ 16.3 µM)

**Q.** And the MIC [2]?
**A.** 3.1 µg/mL (≈ 8.15 µM)

**Q.** What about the MIC [3] of the same compound?
**A.** 6.2 µg/mL (≈ 16.3 µM)

**Q.** `CCCn1c(C)cnc1C1CN(C(=O)c2ccc([N+](=O)[O-])o2)C1` was tested. Which MIC [1] did it give?
**A.** 3.1 µg/mL (≈ 9.74 µM)

**Q.** And the Activity [4]?
**A.** 10.6 ×10³ CFU

**Q.** What about the MIC [2] of the same compound?
**A.** 0.8 µg/mL (≈ 2.51 µM)

**Q.** What about the MIC [3] of the same compound?
**A.** 3.1 µg/mL (≈ 9.74 µM)

**Q.** What about the Activity_index [5] of the same compound?
**A.** 1.15

**Q.** What about the Activity_index [6] of the same compound?
**A.** 2.54

**Q.** What does the source list for `Cc1cnc(CCNC(=O)c2ccc([N+](=O)[O-])o2)n1C1CCC1`?
**A.** MIC [1]: 12.5 µg/mL (≈ 39.3 µM); MIC [2]: 12.5 µg/mL (≈ 39.3 µM); MIC [3]: 12.5 µg/mL (≈ 39.3 µM)

**Q.** What does the source list for `Cc1cnc(CC2CCN(C(=O)c3ccc([N+](=O)[O-])o3)C2)n1CC1CC1` (stereo not drawn)?
**A.** MIC [1]: 6.2 µg/mL (≈ 17.3 µM); MIC [2]: 1.6 µg/mL (≈ 4.46 µM); MIC [3]: 12.5 µg/mL (≈ 34.9 µM)
